Measured values: ChEMBL document CHEMBL2150846, “Optimization of an ether series of mGlu5 positive allosteric modulators: molecular determinants of MPEP-site interaction crossover” (Bioorg Med Chem Lett, 2012)
The source made the active and inactive calls. No cut-off for these calls is given here.

Key:
[1] = target: T1, Metabotropic glutamate receptor 5 (Rattus norvegicus, UniProt P31424); assay: Positive allosteric modulation of rat mGluR5 expressed in human HEK293 cells assessed as calcium mobilization; assay type: functional, cell-based
T1 sequence (P31424 whole entry): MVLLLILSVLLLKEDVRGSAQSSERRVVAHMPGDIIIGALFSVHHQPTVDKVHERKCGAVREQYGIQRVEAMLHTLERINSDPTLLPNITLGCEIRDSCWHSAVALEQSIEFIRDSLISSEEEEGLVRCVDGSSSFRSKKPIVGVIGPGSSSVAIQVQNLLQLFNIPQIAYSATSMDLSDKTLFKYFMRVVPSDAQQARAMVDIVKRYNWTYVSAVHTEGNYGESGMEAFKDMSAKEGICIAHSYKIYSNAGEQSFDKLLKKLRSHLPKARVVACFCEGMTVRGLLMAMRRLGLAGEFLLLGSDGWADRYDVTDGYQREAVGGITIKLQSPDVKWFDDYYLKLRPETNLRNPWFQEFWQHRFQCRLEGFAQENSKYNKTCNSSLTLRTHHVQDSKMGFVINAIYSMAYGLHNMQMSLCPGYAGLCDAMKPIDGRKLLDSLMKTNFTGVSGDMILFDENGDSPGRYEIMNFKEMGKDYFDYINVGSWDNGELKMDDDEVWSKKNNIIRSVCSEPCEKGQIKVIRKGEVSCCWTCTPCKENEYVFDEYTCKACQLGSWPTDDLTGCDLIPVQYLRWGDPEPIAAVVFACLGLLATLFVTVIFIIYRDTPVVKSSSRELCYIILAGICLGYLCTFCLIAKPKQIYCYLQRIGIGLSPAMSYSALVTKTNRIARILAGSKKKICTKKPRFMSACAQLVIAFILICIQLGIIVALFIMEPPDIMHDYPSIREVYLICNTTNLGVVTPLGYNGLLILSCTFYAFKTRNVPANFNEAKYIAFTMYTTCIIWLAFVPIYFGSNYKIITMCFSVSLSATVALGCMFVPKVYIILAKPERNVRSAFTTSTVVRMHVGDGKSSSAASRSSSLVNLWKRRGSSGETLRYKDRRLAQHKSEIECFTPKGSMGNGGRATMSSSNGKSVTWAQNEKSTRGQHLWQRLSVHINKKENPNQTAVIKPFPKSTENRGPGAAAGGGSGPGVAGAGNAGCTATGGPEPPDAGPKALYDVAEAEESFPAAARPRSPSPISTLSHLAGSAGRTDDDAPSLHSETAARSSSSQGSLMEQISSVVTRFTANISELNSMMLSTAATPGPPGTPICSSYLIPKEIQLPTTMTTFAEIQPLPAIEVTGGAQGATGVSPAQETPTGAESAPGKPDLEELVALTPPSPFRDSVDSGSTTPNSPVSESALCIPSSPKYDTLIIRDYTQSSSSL
How it was run: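 Calcium mobilization in HEK293 cells expressing rat mGlu5, used to obtain functional EC50. pEC50 is the mean of three independent determinations, with coefficient of variation <0.05.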

[2] = target: Metabotropic glutamate receptor 5 (Rattus norvegicus) (UniProt P31424); assay: Displacement of [3H]methoxyPEPy from rat mGluR5 expressed in human HEK293 cells at 10 uM after 1 hr by scintillation counter; assay type: cell-based
Metabotropic glutamate receptor 5 (Rattus norvegicus), sequence (P31424 21-1203 limits assumed): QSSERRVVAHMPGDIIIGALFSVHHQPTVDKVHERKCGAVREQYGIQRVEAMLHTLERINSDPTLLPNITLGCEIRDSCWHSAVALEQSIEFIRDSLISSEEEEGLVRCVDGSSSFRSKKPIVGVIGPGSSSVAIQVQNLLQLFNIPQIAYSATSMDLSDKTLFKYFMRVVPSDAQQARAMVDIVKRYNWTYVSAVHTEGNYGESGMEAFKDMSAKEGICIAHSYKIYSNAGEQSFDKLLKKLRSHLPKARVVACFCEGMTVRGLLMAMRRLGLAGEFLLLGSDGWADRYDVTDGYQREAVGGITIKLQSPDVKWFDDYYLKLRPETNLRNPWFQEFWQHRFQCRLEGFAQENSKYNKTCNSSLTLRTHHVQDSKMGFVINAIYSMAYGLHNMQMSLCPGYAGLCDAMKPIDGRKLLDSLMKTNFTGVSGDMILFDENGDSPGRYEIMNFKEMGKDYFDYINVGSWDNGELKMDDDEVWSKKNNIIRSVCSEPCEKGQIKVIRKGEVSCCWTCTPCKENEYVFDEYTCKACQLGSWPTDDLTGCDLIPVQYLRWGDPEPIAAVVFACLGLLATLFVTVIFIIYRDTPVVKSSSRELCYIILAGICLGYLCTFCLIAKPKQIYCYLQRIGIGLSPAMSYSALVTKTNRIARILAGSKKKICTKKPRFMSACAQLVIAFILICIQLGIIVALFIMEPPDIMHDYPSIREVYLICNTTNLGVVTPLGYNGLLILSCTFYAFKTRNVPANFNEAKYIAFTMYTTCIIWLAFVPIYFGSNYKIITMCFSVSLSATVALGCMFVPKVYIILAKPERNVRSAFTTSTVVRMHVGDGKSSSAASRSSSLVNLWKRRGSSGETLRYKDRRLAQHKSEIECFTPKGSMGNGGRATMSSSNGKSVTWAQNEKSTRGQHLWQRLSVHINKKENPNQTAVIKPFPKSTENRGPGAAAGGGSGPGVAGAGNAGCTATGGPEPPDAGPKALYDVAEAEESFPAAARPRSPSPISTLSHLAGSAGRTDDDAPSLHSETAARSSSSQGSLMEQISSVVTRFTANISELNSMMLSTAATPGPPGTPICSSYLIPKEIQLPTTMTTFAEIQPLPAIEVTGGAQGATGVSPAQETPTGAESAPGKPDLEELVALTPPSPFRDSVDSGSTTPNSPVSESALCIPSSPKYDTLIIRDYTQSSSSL
How it was run: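 Single-concentration binding to the MPEP site, read as % displacement of [3H]methoxyPEPy at 10 μM test compound. Values are the average of two determinations.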

[3] = target: T1, Metabotropic glutamate receptor 5; assay: Displacement of [3H]methoxyPEPy from rat mGluR5 expressed in human HEK293 cells after 1 hr by scintillation counter; assay type: cell-based
[4] = target: T2, Metabotropic glutamate receptor 5 (Homo sapiens, UniProt P41594); assay: Positive allosteric modulation of human mGluR5 expressed in HEK293 cells assessed as calcium mobilization; assay type: functional, cell-based
Target sequence in this assay (P41594 whole entry): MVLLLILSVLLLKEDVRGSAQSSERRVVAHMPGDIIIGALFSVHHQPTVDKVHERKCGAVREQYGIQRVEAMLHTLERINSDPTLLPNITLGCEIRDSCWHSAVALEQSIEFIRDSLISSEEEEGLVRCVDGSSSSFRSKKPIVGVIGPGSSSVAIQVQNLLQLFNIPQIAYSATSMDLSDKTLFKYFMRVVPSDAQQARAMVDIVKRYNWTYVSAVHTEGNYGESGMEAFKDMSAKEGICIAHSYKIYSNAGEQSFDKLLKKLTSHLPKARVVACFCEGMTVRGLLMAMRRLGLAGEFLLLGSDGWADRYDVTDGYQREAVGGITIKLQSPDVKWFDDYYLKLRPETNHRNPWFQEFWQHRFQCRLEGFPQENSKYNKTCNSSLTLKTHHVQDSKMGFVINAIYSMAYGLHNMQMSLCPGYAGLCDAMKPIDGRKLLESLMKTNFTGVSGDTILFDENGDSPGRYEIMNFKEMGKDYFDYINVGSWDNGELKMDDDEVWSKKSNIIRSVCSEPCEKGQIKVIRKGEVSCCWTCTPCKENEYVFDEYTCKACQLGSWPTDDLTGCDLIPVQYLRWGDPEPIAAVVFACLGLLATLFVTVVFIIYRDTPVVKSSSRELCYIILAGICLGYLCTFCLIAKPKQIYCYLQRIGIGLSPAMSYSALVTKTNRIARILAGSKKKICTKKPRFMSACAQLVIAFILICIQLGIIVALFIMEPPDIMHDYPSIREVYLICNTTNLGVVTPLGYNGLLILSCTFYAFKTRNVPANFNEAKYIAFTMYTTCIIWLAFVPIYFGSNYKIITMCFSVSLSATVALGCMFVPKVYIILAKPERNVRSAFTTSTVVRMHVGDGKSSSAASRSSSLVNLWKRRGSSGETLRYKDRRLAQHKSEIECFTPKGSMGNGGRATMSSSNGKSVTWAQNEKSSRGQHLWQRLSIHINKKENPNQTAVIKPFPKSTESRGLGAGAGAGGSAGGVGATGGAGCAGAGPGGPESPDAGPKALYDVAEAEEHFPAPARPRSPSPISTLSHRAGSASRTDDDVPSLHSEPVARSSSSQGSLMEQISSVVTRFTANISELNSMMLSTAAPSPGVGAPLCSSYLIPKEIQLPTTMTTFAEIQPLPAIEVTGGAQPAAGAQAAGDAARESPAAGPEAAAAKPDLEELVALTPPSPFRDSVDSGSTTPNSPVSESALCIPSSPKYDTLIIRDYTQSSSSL

[5] = target: T2, Metabotropic glutamate receptor 5; assay: Positive allosteric modulation of human mGlu5 expressed in HEK293 cells relative to glutamate; assay type: cell-based
Target sequence in this assay (P41594 21-1212 limits assumed): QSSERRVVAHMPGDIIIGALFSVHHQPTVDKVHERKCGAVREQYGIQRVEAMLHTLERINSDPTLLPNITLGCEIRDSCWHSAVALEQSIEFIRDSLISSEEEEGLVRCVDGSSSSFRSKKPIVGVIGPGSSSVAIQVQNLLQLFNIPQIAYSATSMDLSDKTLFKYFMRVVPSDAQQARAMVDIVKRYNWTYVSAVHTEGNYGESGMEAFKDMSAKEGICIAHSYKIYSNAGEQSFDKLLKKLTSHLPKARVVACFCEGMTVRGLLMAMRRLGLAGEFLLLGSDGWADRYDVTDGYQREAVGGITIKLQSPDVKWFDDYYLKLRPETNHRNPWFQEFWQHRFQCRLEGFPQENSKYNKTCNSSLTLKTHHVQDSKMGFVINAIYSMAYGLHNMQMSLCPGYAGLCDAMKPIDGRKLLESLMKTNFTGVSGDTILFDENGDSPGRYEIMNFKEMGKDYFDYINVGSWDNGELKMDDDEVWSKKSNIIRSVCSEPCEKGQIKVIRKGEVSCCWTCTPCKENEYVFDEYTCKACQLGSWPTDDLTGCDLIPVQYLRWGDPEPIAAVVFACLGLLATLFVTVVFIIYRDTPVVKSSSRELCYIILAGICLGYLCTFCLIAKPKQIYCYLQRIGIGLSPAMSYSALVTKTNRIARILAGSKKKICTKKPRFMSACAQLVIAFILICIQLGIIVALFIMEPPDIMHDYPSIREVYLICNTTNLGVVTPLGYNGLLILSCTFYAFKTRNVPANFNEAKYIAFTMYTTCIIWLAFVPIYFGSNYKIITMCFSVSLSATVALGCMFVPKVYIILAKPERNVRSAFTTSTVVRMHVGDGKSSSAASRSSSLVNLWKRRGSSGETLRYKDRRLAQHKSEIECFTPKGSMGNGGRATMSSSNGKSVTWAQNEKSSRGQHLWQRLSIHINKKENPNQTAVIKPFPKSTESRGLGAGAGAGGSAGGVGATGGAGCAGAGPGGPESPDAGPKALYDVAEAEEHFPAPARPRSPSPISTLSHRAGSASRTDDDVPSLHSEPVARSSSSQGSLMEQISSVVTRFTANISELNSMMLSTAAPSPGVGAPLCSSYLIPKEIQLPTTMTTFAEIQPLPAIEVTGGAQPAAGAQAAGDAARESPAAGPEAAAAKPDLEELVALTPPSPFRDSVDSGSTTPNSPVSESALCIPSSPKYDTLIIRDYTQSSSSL

Rattus norvegicus [6] = assay: Antipsychotic activity in rat assessed as reversal of amphetamine-induced hyperlocomotion at 100 mg/kg, po; assay type: functional, organism-based; design: dose 100 mg/kg
How it was run: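 Rats given amphetamine to induce hyperlocomotion received the test agent orally at 100 mg/kg in 20% β-CD vehicle. Reversal of locomotor activity was measured.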

Brain [7] = assay: Fraction unbound in rat brain; assay type: ADME, tissue-based
[8] = target: Metabotropic glutamate receptor 1 (Homo sapiens, UniProt Q13255); assay: Positive allosteric modulation of mGluR1
[9] = target: Metabotropic glutamate receptor 7 (Homo sapiens, UniProt Q14831); assay: Positive allosteric modulation of mGluR7
[10] = Cmax in rat brain at 10 mg/kg, po; assay type: ADME, organism-based; design: dose 10 mg/kg, route oral
How it was run: (§1)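 Rats were dosed orally at 10 mg/kg in 20% β-CD. Snapshot drug levels were taken in portal vein, plasma and brain at 0.5, 1.0, 3.0 and 6.0 h. AUC, brain/plasma ratio, Cmax, Tmax and Vss were derived from these levels.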

Brain [11] = assay: Tmax in rat brain at 10 mg/kg, po; assay type: ADME, organism-based; design: dose 10 mg/kg, route oral; conditions: in vivo; how it was run: as §1
[12] = Plasma protein binding in rat plasma
Brain [13] = assay: Ratio of AUC in rat brain to AUC in rat plasma at 10 mg/kg, po; assay type: ADME, organism-based; design: dose 10 mg/kg, route oral; how it was run: as §1
[14] = system: Metabotropic glutamate receptor 5 (Rattus norvegicus), P31424 [T780A]; assay: Positive allosteric modulation of wild type rat mGlu5 receptor T780A mutant expressed in human HEK293 cells assessed as glutamate concentration response curve at 1 uM; assay type: cell-based
Metabotropic glutamate receptor 5 (Rattus norvegicus), P31424 [T780A], sequence (P31424 whole entry T780A): as the sequence (P31424 whole entry) above, with T780A counted along it

[15] = target: Metabotropic glutamate receptor 5 (Rattus norvegicus) (UniProt P31424); assay: Positive allosteric modulation of wild type rat mGlu5 expressed in human HEK293 cells assessed as glutamate concentration response curve at 1 uM; assay type: cell-based
Plasma = assay: AUC in rat plasma at 10 mg/kg, po; assay type: ADME, organism-based; design: dose 10 mg/kg, route oral; conditions: in vivo; how it was run: as §1
[16] = target: Metabotropic glutamate receptor 4 (Homo sapiens, UniProt Q14833); assay: Positive allosteric modulation of mGluR4
[17] = target: Metabotropic glutamate receptor 6 (Homo sapiens, UniProt O15303); assay: Positive allosteric modulation of mGluR6
[18] = target: Metabotropic glutamate receptor 3 (Homo sapiens, UniProt Q14832); assay: Positive allosteric modulation of mGluR3
[19] = system: Metabotropic glutamate receptor 5 (Rattus norvegicus), P31424 [P654F]; assay: Positive allosteric modulation of wild type rat mGlu5 receptor P654F mutant expressed in human HEK293 cells assessed as glutamate concentration response curve at 1 uM; assay type: cell-based
Metabotropic glutamate receptor 5 (Rattus norvegicus), P31424 [P654F], sequence (P31424 whole entry P654F): as the sequence (P31424 whole entry) above, with P654F counted along it

[20] = Terminal half life in rat at 1 mg/kg, iv and 10 mg/kg, po; assay type: ADME, organism-based; conditions: in vivo, read-out: beta t1/2 (converted)
How it was run: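 Non-crossover rat PK study with 1 mg/kg IV dosing and 10 mg/kg PO dosing in 20% β-CD. Plasma clearance and terminal half-life were determined.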

[21] = Drug uptake in rat brain after 90 mins; assay type: ADME, tissue-based; conditions: read-out: Drug uptake
Rattus norvegicus [22] = assay: Volume of distribution at steady state in rat at 10 mg/kg, po; assay type: ADME, organism-based; design: dose 10 mg/kg, route oral; conditions: in vivo; how it was run: as §1
[23] = AUC in rat brain at 10 mg/kg, po; assay type: ADME, organism-based; design: dose 10 mg/kg, route oral; how it was run: as §1
[24] = target: Metabotropic glutamate receptor 2 (Homo sapiens, UniProt Q14416); assay: Positive allosteric modulation of mGluR2
[25] = Plasma protein binding in human plasma
[26] = target: Metabotropic glutamate receptor 5 (Rattus norvegicus) (UniProt P31424); assay: Positive allosteric modulation of rat mGlu5 expressed in human HEK293 cells relative to glutamate; assay type: cell-based
[27] = Solubility of the compound in fasted state simulated intestinal fluid; assay type: physicochemical
[28] = target: Metabotropic glutamate receptor 8 (Homo sapiens, UniProt O00222); assay: Positive allosteric modulation of mGluR8
[29] = system: Metabotropic glutamate receptor 5 (Rattus norvegicus), P31424 [A809V]; assay: Positive allosteric modulation of wild type rat mGlu5 receptor A809V mutant expressed in human HEK293 cells assessed as glutamate concentration response curve at 1 uM; assay type: cell-based
Metabotropic glutamate receptor 5 (Rattus norvegicus), P31424 [A809V], sequence (P31424 whole entry A809V): as the sequence (P31424 whole entry) above, with A809V counted along it

C[C@H](NC(=O)c1ccc(OCc2cccc(F)c2)nc1)C1CCCCC1
EC50 ([1]; read-out: EC50): 167 nM

CC(C)(C)NC(=O)c1ccc(OCc2cccc(F)c2)nc1
EC50 ([1]; read-out: EC50): 136 nM

O=C(NC1COC1)c1ccc(OCc2cccc(F)c2)nc1
EC50 ([1]; hek293): Not Active

O=C(NC1CCCCC1)c1ccc(OCC2CCCC2)nc1
Activity [2]: 0%
EC50 ([1]; read-out: EC50): 446 nM

O=C(NC1CCC1)c1ccc(C#Cc2cccc(F)c2)nc1
Ki [3]: 195 nM
EC50 ([1]; read-out: EC50): 16 nM

CCCCCOc1ccc(C(=O)NC2CCCCC2)cn1
EC50 ([1]; read-out: EC50): 449 nM

O=C(NC1CCCCC1)c1ccc(OCC2CC2)nc1
EC50 ([1]; hek293): Not Active

CCCCOc1ccc(C(=O)Nc2ncc(F)cc2F)cc1
Activity [2]: 0%
EC50 ([1]; read-out: EC50): > 10000 nM

C[C@@H](NC(=O)c1ccc(OCc2cccc(F)c2)nc1)C1CCCCC1
EC50 ([1]; read-out: EC50): 15 nM

O=C(NC1CCCCC1)c1ccc(OCc2ccccc2)nc1
Activity [2]: 21%
EC50 ([1]; read-out: EC50): 34 nM

O=C(N[C@@H](C1CC1)C(F)(F)F)c1ccc(OCc2cccc(F)c2)nc1
EC50 ([1]; read-out: EC50): 83 nM
EC50 ([1]; read-out: pEC50 (converted)): 85.1 nM

CCC(C)COc1ccc(C(=O)NC2CCCCC2)cn1 (racemic)
EC50 ([1]; read-out: EC50): 1080 nM

CCCCOc1ccc(C(=O)NC2CCCCC2)cc1
Activity [2]: 12%
EC50 ([1]; read-out: EC50): 607 nM

CCCCOc1ccc(C(=O)NC2CCC2)cc1
Activity [2]: 6.5%
EC50 ([1]; read-out: EC50): 5170 nM

CCCCOc1ccc(C(=O)Nc2ccc(F)cc2F)cc1
Ki [3]: > 100000 nM
EC50 ([1]; hek293, read-out: EC50): 33 nM

CCCCOc1ccc(C(=O)Nc2ccc(F)cc2F)cn1
Activity [2]: 5%
EC50 ([1]; read-out: EC50): 725 nM

CCCC(C)Oc1ccc(C(=O)NC2CCCCC2)cn1 (stereo unspecified)
EC50 ([1]; hek293): Not Active

CCCCOc1ccc(C(=O)N(C)c2ccc(F)cc2F)cc1
EC50 ([1]; hek293): Not Active

O=C(NC1CCOCC1)c1ccc(OCc2cccc(F)c2)nc1
EC50 ([1]; read-out: pEC50 (converted)): 1620 nM

CCCOc1ccc(C(=O)NC2CCCCC2)cn1
EC50 ([1]; hek293): Not Active

O=C(NC1CCCCC1)c1ccc(OCc2ccc(F)cc2)nc1
EC50 ([1]; read-out: EC50): 251 nM

CC(C)CCOc1ccc(C(=O)NC2CCCCC2)cn1
EC50 ([1]; read-out: EC50): 1140 nM

O=C(NC1CCC1)c1ccc(OCc2ccccc2)nc1
EC50 ([1]; read-out: EC50): 297 nM

O=C(NC1CCC1)c1ccc(OCc2cccc(F)c2)nc1
EC50 ([1]; read-out: EC50): 300 nM

O=C(NC1CCOCC1)c1ccc(OCc2ccccc2)nc1
EC50 ([1]; read-out: EC50): 3810 nM

CCCCOc1ccc(C(=O)Nc2ccc(F)cn2)cn1
Activity [2]: 9.5%
EC50 ([1]; read-out: EC50): 1900 nM

C[C@@H](NC(=O)c1ccc(OCc2cccc(F)c2)cc1)C(C)(C)C
EC50 [4]: 180 nM
Emax [5]: 70%

C[C@@H](NC(=O)c1ccc(OCc2cccc(F)c2)nc1)C(C)(C)C
Activity (Rattus norvegicus [6]): Active
Fu (Brain [7]): 1%
EC50 [8]: > 10000 nM
EC50 [9]: > 10000 nM
Cmax [10]: 0.435 µM
Tmax (Brain [11]): 0.5 h
PPB [12]: ≥ 0.99
Ratio AUC (Brain [13]): 0.05
Activity [14]: inactive
EC50 [4]: 70 nM
fold change (FC) [15]: 5
AUC (Plasma): 23 µM·h
Ki [3]: 153 nM
EC50 [16]: > 10000 nM
EC50 [17]: > 10000 nM
Emax [5]: 86%
fold change (FC) [5]: 10
EC50 [18]: > 10000 nM
Activity [19]: inactive
half-life [20]: 5 h
concentration at 1.5 h [21]: 7.4 µM
Vdss (Rattus norvegicus [22]): 2.3 L/kg
AUC [23]: 1.2 µM·h
EC50 [24]: > 10000 nM
PPB [25]: ≥ 0.99
Emax [26]: 83%
fold change (FC) [26]: 8.2
solubility [27]: < 20 µg/mL
EC50 [28]: > 10000 nM
Activity [29]: inactive

O=C(NC1CCCCC1)c1ccc(OCc2cccc(F)c2)nc1
EC50 ([1]; read-out: EC50): 29 nM

CCCCOc1ccc(C(=O)NC2CCCCC2)cn1
Activity [2]: 27%
EC50 ([1]; read-out: EC50): 2490 nM
